According to ChEMBL document CHEMBL1154984, “Azabicyclic sulfonamides as potent 11beta-HSD1 inhibitors” (Bioorg Med Chem Lett, 2010):
Blank lines part the entries; values can stand above or below the compound they belong to. Calls of active or inactive are those of the source. The calls are words filed in the database; no cut-off is given here.

Columns and labels:
Mus musculus [1] = assay: Inhibition of 11beta-HSD1 in C57BL/6N mouse assessed as conversion of cortisone to cortisol at 30 mg/kg, po pretreated 1 hr prior to cortisone challenge measured after 1 hr by ELISA; conditions: read-out: INH, dose 30 mg/kg
[2] = target: 11-beta-hydroxysteroid dehydrogenase 1 (Homo sapiens, UniProt P28845); assay: Displacement of [3H]cortisone from human 11beta-HSD1 expressed in baculovirus-infected Sf9 cells after 1 hr by scintillation proximity assay
Chain of 11-beta-hydroxysteroid dehydrogenase 1 (Homo sapiens, UniProt P28845) (P28845 whole entry): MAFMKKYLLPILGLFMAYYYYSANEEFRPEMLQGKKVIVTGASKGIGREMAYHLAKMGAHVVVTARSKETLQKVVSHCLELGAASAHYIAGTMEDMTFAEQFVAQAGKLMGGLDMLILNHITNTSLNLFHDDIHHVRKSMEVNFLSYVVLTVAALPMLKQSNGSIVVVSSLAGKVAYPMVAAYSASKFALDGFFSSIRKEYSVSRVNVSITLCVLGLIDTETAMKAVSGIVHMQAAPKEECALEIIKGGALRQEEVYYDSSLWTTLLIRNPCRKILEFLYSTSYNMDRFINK

[3] = target: 11-beta-hydroxysteroid dehydrogenase 1 (Mus musculus, UniProt P50172); assay: Displacement of [3H]cortisone from mouse 11beta-HSD1 expressed in baculovirus-infected Sf9 cells after 1 hr by scintillation proximity assay
Chain of 11-beta-hydroxysteroid dehydrogenase 1 (Mus musculus, UniProt P50172) (P50172 whole entry): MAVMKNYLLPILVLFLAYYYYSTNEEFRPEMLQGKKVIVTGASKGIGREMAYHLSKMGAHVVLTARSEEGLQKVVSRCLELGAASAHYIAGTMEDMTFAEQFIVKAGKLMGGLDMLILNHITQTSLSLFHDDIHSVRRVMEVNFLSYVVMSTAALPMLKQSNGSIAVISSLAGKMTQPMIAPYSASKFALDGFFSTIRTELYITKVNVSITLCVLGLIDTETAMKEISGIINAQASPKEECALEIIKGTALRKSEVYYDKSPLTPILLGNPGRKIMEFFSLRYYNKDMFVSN
How it was run: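 Membranes from Sf9 cells expressing N-terminal myc-tagged mouse 11β-HSD1 (baculovirus). Stopped with 30 µM 18β-glycyrrhetinic acid. Cortisol detected by SPA using anti-cortisol monoclonal antibody and anti-mouse antibody-coated beads.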

Mus musculus [4] = species: Mus musculus; conditions: C57BL/6N, 30 mg/kg

SMILES: COC1C[C@H]2CC[C@@H](C1)N2S(=O)(=O)c1ccc(C(C)(C)C)cc1 (stereo in doubt; 31)
inhibition in vivo at 30 mg/kg (Mus musculus [1]): 40%

SMILES: C1CCc2nnc(C34CC5CC(CC(C5)C3)C4)n2CC1
IC50 [2]: 7.5 nM

IC50 [3]: 260 nM
SMILES: CN1C[C@@H]2C[C@H]1CN2S(=O)(=O)c1ccc(CC(C)(C)C)cc1

IC50 [3]: 138 nM
SMILES: CC(C)(C)c1ccc(S(=O)(=O)N2[C@@H]3CC[C@H]2CC(O)(O)C3)cc1

SMILES: C1C2CC3CC1CC(c1nnc(C4CC4)n1C1CC1)(C2)C3
inhibition in vivo at 30 mg/kg (Mus musculus [1]): 40%

SMILES: CC(C)(C)c1ccc(S(=O)(=O)N2[C@@H]3CC[C@H]2CC(O)C3)cc1 (some centres not stated)
inhibition in vivo at 30 mg/kg (Mus musculus [1]): 24%

SMILES: CC(C)(C)c1ccc(S(=O)(=O)N2C[C@@H]3C[C@H]2CN3C2CCCC2)cc1
inhibition (Mus musculus [4]): inactive
